Bioassay records deposited in PubChem BioAssay by several laboratories.
This is a sample that favours compounds with a hit; in the whole collection about 2.1% have one here.
EBNA-1 inhibitor: EBNA-1 DNA-binding inhibitors, primary screen, biochemical, fluorescence polarization; inhibition, % at 14.8 µM; 300,000 compounds, 0.34% hits; in the data active means inhibition above about 28%
eIF4H FP inh: human eIF4H binding inhibitors, primary screen, translation initiation inhibitor project, biochemical, uHTS, fluorescence polarization; inhibition, % at 35 µM; 290,000 compounds, 0.94% hits; AID 2012, 2009; eIF4H fluorescence polarization binding assay;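 further: calls also rest on retests at 20 µM and on dose response follow-up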
PABP polyA inh: PABP poly(A) RNA binding inhibitors, primary screen, biochemical, fluorescence polarization, uHTS; Polyadenylate-binding protein 1 (Homo sapiens), P11940; inhibition, % at 35 µM; 290,000 compounds, 1% hits;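 further: calls also rest on retests at 20 µM and on dose response follow-up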
MLLE-PAM2 inh: inhibitors of PABP1 MLLE–PAM2 peptide binding, primary screen, biochemical, fluorescence polarization, FITC-PAM2, GST-MLLE; AID 588489, 2011; inhibition, % at 20 µM; 360,000 compounds, 0.36% hits; in the data active means inhibition above about 35%, passing the limit was not always enough;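 further: plate controls were DMSO wells with GST-MLLE for no effect and wells lacking GST-MLLE protein for full effect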
NS3 helicase inh: inhibitors of HCV NS3 helicase, primary screen, biochemical, Cy5 molecular beacon fluorescence. Hepatitis C virus NS3 helicase. NS3 helicase DNA unwinding. inhibition, % at 10.9 µM. 290,000 compounds, 0.56% hits;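 active means inhibition above the mean of all tested compounds plus 3 SD, set per campaign, cut at about 35% in these data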;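 further: 0% = DMSO wells and 100% = thioflavine S control wells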
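Assay system – hepatitis C virus NS3 helicase domain fragment enzyme · Buffer or medium – MOPS pH 6.5, MgCl2, DTT, Tween20, BSA · Reagent – Cy5/quencher beacon DNA duplex and ATP to start · Compound – single 10.9 µM dose · Timing – 1 h at 25 °C · Technique – Cy5 beacon fluorescence read at start and 1 h · Measure – % inhibition of unwinding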
ZTA DNA inh: blocks Epstein-Barr virus ZTA, an EBNA-1 counter-screen; P03206; ZTA-DNA binding, fluorescence polarization; inhibition, % at 11 µM; 320,000 compounds, 0.15% hits; in the data active means inhibition above about 33%
Target sequence (P03206 whole entry, looked up): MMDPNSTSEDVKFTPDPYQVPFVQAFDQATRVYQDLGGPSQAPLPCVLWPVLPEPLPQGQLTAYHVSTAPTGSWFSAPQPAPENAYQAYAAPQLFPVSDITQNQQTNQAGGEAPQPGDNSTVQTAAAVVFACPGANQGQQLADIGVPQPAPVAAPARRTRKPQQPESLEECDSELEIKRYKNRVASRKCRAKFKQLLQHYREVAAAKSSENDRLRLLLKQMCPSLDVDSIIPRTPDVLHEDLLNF
* = called active by the depositor; u = inconclusive; x = no result given; + = active, no number. Unless noted, how the calls were made is not given here.

SMILES	EBNA-1 inhibitor	eIF4H FP inh	PABP polyA inh	MLLE-PAM2 inh	NS3 helicase inh	ZTA DNA inh
CC1CCCN(Cc2c(O)ccc3c2O/C(=C\c2ccco2)C3=O)C1 (configuration not stated)	0	85*	5.8*	68	17	-10
CC1Cc2ccccc2N1C(=O)CN(C)CC(=O)Nc1ccc(OC(F)(F)F)cc1 (configuration not stated)	x	x	x	-7	x	-8
O=C(Cn1c(=O)n(Cc2ccco2)c(=O)c2c3c(sc21)CCCCC3)c1ccccc1	25	74*	36*	-16	26	1
O=C(/C=C/c1ccccc1)Nc1scc(-c2ccccc2)c1C(=O)O	x	-2	-16	-6	15	x
CCOC(=O)C1=C(C)N=c2s/c(=C/c3ccc(OCC(=O)O)cc3)c(=O)n2C1c1ccc(F)cc1 (configuration not stated)	6	2	20	-9	16	6
COc1ccc(-c2cc(-c3cccs3)c(C#N)c(SCC(=O)NCc3ccco3)n2)cc1	7	55*	12	8	14	11
O=C(c1ccc(NC(=O)C(c2ccccc2)c2ccccc2)cc1)c1ccc(C(=O)O)c(C(=O)O)c1	-5	78*	61*	13	25	-14
O=C(Nc1ccc(S(=O)(=O)Nc2nccs2)cc1)c1nn(-c2ccccc2)ccc1=O	-5	77*	44	-36	30	-2
CCOC(=O)c1c(C)[nH]c(C(=O)N/N=C\c2ccccc2O)c1C	12	14	59*	8	21	10
Cc1ccccc1NC(=S)N(CCCN1CCOCC1)Cc1ccccn1	-14	-6	4	10	-2	-27
Cc1cccc(C(C(=O)NC2CCCC2)N(C(=O)c2csnn2)C2CC2)c1 (configuration not stated)	-18	18	16	11	20	0
COc1ccc(-n2cccc2/C=C2\C(=N)N3N=C(C(C)C)SC3=NC2=O)cc1	8	-8	-1	-3	25	3
COC(=O)Oc1cncc(C(=O)O)c1	-4	-3	9	-3	3	16
CCN(CC)S(=O)(=O)c1ccc2c(c1)N(CC(=O)NCCCN1CC(C)CC(C)C1)C(=O)CO2 (configuration not stated)	-12	8	0	-4	10	-7
NS(=O)(=O)c1ccc(NC(=O)CNC(=O)c2ccc3c(c2)OCO3)cc1	x	x	x	-15	x	x
Cc1ccc(O)c(C=Nc2ccc3[nH]ncc3c2)c1	-1	68*	+	1	7	-1
CC(C)(C)c1cc[n+](-c2[nH]c(=O)sc2/C=N/NC([S-])=Nc2ccccc2)cc1	0	u	u	150	5	-14
NC(=O)CN1CCN(CCN2C(=O)c3cccc4cccc(c34)C2=O)CC1	-4	1	-4	6	8	18
CCN(CC)C(=O)Cn1ncc2c1-c1ccccc1OC2	-10	63*	-22	4	2	2
O=C(O)c1ccc(-c2ccc(/C=C3\NC(=O)N(Cc4ccc(Cl)cc4)C3=O)o2)cc1	x	73*	51*	-7	0	x
Cc1ccnc(NC(=O)c2ccc3c(c2)S(=O)(=O)c2ccccc2C3=O)c1	12	-7	-12	11	14	4
CC(=O)c1ccccc1OC(=O)c1ccc([N+](=O)[O-])o1	-2	-7	4	20	2	-16
CCOC(=O)C1=C(O)/C(=C/c2ccc(CNC(=O)C(=O)Nc3ccc(C)cc3)o2)N=C1C	-3	103*	119	-17	11	5
NS(=O)(=O)c1ccc(CCNC(=O)CCS(=O)(=O)c2ccc(Br)cc2)cc1	x	90*	32	3	8	x
COc1ccccc1NC(=O)CSC1=NCCN1	8	3	2	30	2	14
SMILES	EBNA-1 inhibitor	eIF4H FP inh	PABP polyA inh	MLLE-PAM2 inh	NS3 helicase inh	ZTA DNA inh
Cc1nn(CC(=O)NC2CC2)c(C)c1S(=O)(=O)NC(C)(C)C	x	x	x	3	x	x
Cc1ccc2c(c1)C1C=CCC1C(C(=O)O)N2 (configuration not stated)	45*	89	5	x	37*	28
Cc1cc(C)c2c(=O)[nH]c(=O)n(Cc3ccccc3)c2n1	-9	103*	96*	-74	7	-7
Cc1ccc(/C=C/C(=O)Nc2ccc(S(N)(=O)=O)cc2)o1	-1	-1	4	-1	3	-15
COC(=O)c1ccc(Cn2cnc3c(cnn3-c3ccc(F)cc3)c2=O)o1	0	-4	11	-1	5	-3
Cc1ccc(S(=O)(=O)OCC(=O)Nc2ccc(C(=O)O)c(O)c2)cc1	x	x	x	44*	x	x
Cc1cc(O)c(C=Nc2ccc(Cl)cn2)c(=O)o1	-1	59*	57*	-2	1	0
Cc1cc(C)n(CC(=O)NNC(=O)COc2ccc(Br)cc2F)n1	x	x	x	101*	x	x
CC1C=CCC2C(=O)N(c3ccc(Cl)cc3O)C(=O)C12 (configuration not stated)	-2	7	5	-1	-1	-18
CCOc1ccc(CCNC(=O)c2ccc(CS(=O)Cc3cccc(Cl)c3)o2)cc1 (configuration not stated)	8	-8	-2	-15	-7	11
Cc1cccc(Nc2cc(=O)n(C)c(=O)n2C)c1	x	x	x	6	x	x
c1ccc(CSc2nc3ccccc3[nH]2)cc1	-3	8	17	-12	3	-6
CC(C)n1cnnc1SCC(=O)NC(=O)c1ccccc1	-4	x	x	15	x	-10
CNc1ccccc1C(=O)OC	2	8	9	6	x	-6
CN(Cc1ccccc1)S(=O)(=O)c1ccc(NC(=S)NC(=O)C(C)(C)C)cc1	4	2	-1	36*	18	-13
O=C(CSc1ncn(-c2ccccc2)n1)Nc1ccc2c(c1)OCCO2	-11	1	7	37*	-6	-6
CCc1nnc(NS(=O)(=O)c2ccc(NC(=O)c3ccc(Cl)cc3)cc2)s1	-1	-5	0	-5	-1	16
O=C(Nc1ccc2c3c(cccc13)CC2)c1cccc([N+](=O)[O-])c1	-1	2	0	-10	3	4
CC(=O)Nc1c(Nc2ccccc2)c2ccccc2oc1=O	-14	-7	0	47*	10	-8
Cc1n[nH]c(C)c1S(=O)(=O)N(C)Cc1ccco1	x	x	x	13	x	11
CN(CC(=O)NCC1CCCCC1)S(=O)(=O)c1ccc(Cl)cc1	-13	1	15	-3	-6	10
COc1ccc(C(=O)O)cc1NC(=S)NC(=O)CSc1ccc(Cl)cc1	-3	-13	-8	40*	13	-7
O=C(NCc1ccc(F)cc1)c1cc(C2CCCCN2C(=O)c2ccc3c(c2)CCO3)on1 (configuration not stated)	x	x	x	8	x	x
Cc1cccc2cc(-c3nc4ccc(C(=O)O)cc4[nH]3)c(=O)oc12	8	65*	43	-8	8	10
O=C(O)C1Nc2c(cccc2C(F)(F)F)C2C=CCC12 (configuration not stated)	x	80*	61*	x	7	x
CN(C)CCC#CC(O)(c1ccccc1)c1ccccc1	8	6.6*	76*	4	-13	11
